According to ChEMBL document CHEMBL4190373, “Tumor Targeting with Novel Pyridyl 6-Substituted Pyrrolo[2,3- d]Pyrimidine Antifolates via Cellular Uptake by Folate Receptor α and the Proton-Coupled Folate Transporter and Inhibition of De Novo Purine Nucleotide Biosynthesis” (J Med Chem, 2018):
The source made the active and inactive calls. The calls are words filed in the database; no cut-off is given here.

Tests used:
[1] = molecular target: T1, Proton-coupled folate transporter (Homo sapiens) (UniProt Q96NT5); assay: Inhibition of [3H]MTX uptake at human PCFT expressed in Chinese hamster R2/PCFT4 cells at 1 uM at pH 5.5 by scintillation counting method relative to control; assay type: cell-based
T1 sequence (whole entry): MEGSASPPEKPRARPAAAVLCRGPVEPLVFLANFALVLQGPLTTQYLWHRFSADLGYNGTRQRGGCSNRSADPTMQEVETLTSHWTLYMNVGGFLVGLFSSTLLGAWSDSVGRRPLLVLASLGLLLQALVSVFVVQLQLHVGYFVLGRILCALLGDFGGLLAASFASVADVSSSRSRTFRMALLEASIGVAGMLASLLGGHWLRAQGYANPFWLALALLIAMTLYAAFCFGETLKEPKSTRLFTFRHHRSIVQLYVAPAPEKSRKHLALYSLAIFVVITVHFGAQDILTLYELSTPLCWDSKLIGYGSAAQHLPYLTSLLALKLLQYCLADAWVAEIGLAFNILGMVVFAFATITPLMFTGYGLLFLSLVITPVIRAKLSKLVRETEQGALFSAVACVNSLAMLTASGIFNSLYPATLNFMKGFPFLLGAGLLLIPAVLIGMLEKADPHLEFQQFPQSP
Method in brief: (§1)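 Buffers: MES-buffered saline pH 5.5 or HEPES-buffered saline pH 6.8, with 1 or 10 µM inhibitor. Quenched with ice-cold DPBS, counted by scintillation, normalized to protein and untreated controls. Mean ± SE, 3 experiments.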

[2] = molecular target: T1, Proton-coupled folate transporter (Homo sapiens); assay: Inhibition of [3H]MTX uptake at human PCFT expressed in Chinese hamster R2/PCFT4 cells at 10 uM at pH 6.8 by scintillation counting method relative to control; assay type: cell-based; method in brief: as §1
Mus musculus [3] = assay: Toxicity in folate-deficient diet fed ICR SCID mouse assessed as body weight loss at […], iv administered every 4 days for 4 times starting on day 3 measured twice per week; settings: in vivo
IGROV-1 [4] = assay: Antitumor activity against human IGROV1 cells xenografted in folate-deficient diet ICR SCID mouse assessed as tumor growth delay time at […], iv administered every 4 days for 4 times starting on day 3 measured twice per week
[5] = Cytotoxicity in RFC-null Chinese hamster R2 cells assessed as reduction in cell viability measured after 96 hrs by Cell-Titer Blue assay; assay type: cell-based; settings: Cricetulus griseus, R2, 96 h
Method in brief: (§2)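 CHO sublines expressing human PCFT (R2/PCFT4) or RFC (PC43-10), transporter-null R2, and empty-vector R2(VC). Continuous drug up to 1000 nM, up to 96 h, CellTiter-Blue fluorescence.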

[6] = molecular target: T1, Proton-coupled folate transporter (Homo sapiens); settings: 1 uM
KB [7] = assay: Antiproliferative activity against human KB cells expressing human RFC/FR-alpha/PCFT assessed as reduction in cell viability measured after 96 hrs in presence of folic acid by Cell-Titer Blue assay; assay type: functional, cell-based
[8] = molecular target: T1, Proton-coupled folate transporter (Homo sapiens); assay: Inhibition of [3H]MTX uptake at human PCFT expressed in Chinese hamster R2/PCFT4 cells at 10 uM at pH 5.5 by scintillation counting method relative to control; assay type: cell-based; method in brief: as §1
[9] = Growth inhibition of Chinese hamster R2(VC) cells after 96 hrs celltiter-blue assay; settings: Cricetulus griseus; method in brief: as §2
[10] = molecular target: Folate receptor alpha (Homo sapiens) (UniProt P15328); assay: Displacement of [3H]folic acid from human FR-alpha receptor expressed in Chinese hamster RT16 cells measured after 15 mins; assay type: cell-based
Method in brief: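 RT16 (FRα) or D4 (FRβ) CHO cells, ~5 x 10^6 per dish, stripped of bound folate with pH 3.5 acetate buffer. Then incubated in HEPES-buffered saline pH 7.4 with 50 nM [3H]folic acid ± unlabeled ligand 1-1000 nM. Bound label normalized to protein. […] Mean ± SE, 3 experiments.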

IGROV-1 [11] = assay: Antiproliferative activity against human IGROV1 cells expressing human FR-alpha/PCFT assessed as reduction in cell viability measured after 96 hrs in presence of folic acid by Cell-Titer Blue assay; assay type: functional, cell-based; settings: IGROV-1, 96 h
Method in brief: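 IGROV1 growth inhibition in folate-free RPMI 1640 with 10% dialyzed FBS, 2 nM leucovorin and 2 mM L-glutamine, with 200 nM folic acid added to block FR-mediated uptake. Drug present continuously up to 1000 nM for up to 96 h. Readout by CellTiter-Blue fluorescence.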

KB [12] = assay: Antiproliferative activity against human KB cells expressing human RFC/FR-alpha/PCFT assessed as reduction in cell viability up to 1000 nM measured after 96 hrs in presence of adenosine by Cell-Titer Blue assay; assay type: functional, cell-based
KB [13] = assay: Antiproliferative activity against human KB cells expressing human RFC/FR-alpha/PCFT assessed as reduction in cell viability up to 1000 nM measured after 96 hrs in presence of AICA by Cell-Titer Blue assay; assay type: functional, cell-based
KB [14] = assay: Antiproliferative activity against human KB cells expressing human RFC/FR-alpha/PCFT assessed as reduction in cell viability measured after 96 hrs by Cell-Titer Blue assay; assay type: functional, cell-based
[15] = molecular target: T2, Trifunctional purine biosynthetic protein adenosine-3 (Homo sapiens, UniProt P22102); assay: Inhibition of GARFTase in human KB cells assessed as decrease in [14C]formyl GAR accumulation preincubated for 30 mins followed by [14C]glycine addition measured after 15 hrs in presence of azaserine by ion-exchange chromatographic assay; assay type: cell-based
T2 sequence (P22102 whole entry): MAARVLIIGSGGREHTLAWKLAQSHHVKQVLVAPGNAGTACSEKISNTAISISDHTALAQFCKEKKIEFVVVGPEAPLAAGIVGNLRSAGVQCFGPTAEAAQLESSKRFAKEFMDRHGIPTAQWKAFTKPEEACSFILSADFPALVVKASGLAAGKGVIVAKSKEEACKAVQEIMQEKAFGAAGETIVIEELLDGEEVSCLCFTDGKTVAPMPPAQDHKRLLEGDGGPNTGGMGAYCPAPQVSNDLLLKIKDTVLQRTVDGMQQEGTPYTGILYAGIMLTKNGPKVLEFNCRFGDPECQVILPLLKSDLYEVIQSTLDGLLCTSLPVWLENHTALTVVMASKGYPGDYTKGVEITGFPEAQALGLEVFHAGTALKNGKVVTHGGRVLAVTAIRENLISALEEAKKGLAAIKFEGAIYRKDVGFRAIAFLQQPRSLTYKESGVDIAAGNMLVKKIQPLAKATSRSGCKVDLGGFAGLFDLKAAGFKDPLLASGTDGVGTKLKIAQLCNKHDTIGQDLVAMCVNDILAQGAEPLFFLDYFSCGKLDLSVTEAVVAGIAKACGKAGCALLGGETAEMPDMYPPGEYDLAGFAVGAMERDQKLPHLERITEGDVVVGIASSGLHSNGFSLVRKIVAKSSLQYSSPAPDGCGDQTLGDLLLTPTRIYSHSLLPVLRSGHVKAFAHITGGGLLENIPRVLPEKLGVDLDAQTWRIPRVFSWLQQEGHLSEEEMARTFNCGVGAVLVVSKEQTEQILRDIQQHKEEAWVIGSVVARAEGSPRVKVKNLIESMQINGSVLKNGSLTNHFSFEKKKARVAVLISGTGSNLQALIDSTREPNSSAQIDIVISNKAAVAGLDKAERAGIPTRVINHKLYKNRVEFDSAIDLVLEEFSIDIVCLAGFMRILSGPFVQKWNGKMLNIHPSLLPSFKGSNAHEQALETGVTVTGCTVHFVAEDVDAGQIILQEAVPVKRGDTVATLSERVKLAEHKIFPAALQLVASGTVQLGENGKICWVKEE

[16] = molecular target: Folate receptor beta (Homo sapiens) (UniProt P14207); assay: Displacement of [3H]folic acid from human FR-beta receptor expressed in Chinese hamster D4 cells measured after 15 mins; assay type: cell-based
KB [17] = assay: Antiproliferative activity against human KB cells expressing human RFC/FR-alpha/PCFT assessed as reduction in cell viability up to 1000 nM measured after 96 hrs in presence of thymidine by Cell-Titer Blue assay; assay type: functional, cell-based
[18] = molecular target: T1, Proton-coupled folate transporter (Homo sapiens); assay: Inhibition of [3H]MTX uptake at human PCFT expressed in Chinese hamster R2/PCFT4 cells at 1 to 10 uM at pH 5.5 to 6.8 by scintillation counting method; assay type: cell-based; method in brief: as §1
IGROV-1 [19] = assay: Antiproliferative activity against human IGROV1 cells expressing human FR-alpha/PCFT assessed as reduction in cell viability measured after 96 hrs by Cell-Titer Blue assay; assay type: functional, cell-based; settings: IGROV-1, 96 h
Mus musculus [20] = assay: Toxicity in folate-deficient diet fed ICR SCID mouse assessed as body weight loss at 150 mg/kg, iv administered every 2 days for 8 times starting on day 3 measured twice per week; assay type: organism-based; settings: in vivo, 48 h
Method in brief: (§3)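 Female SCID mice, 10 weeks, ~20 g. Fed folate-deficient or folate-replete diet from 14 days before bilateral s.c. IGROV1 tumor fragments (30-60 mg, trocar). […] Weighed daily, tumors measured twice weekly. Growth delay = T-C days to 1000 mg, median.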

[21] = molecular target: T3, Proton-coupled folate transporter (Homo sapiens, UniProt Q96NT5); assay: Inhibition of [3H]MTX uptake at human PCFT expressed in Chinese hamster R2/PCFT4 cells at pH 5.5 measured after 2 mins by Dixon plot analysis; assay type: cell-based
T3 sequence (Q96NT5 whole entry): T1 sequence (whole entry)

IGROV-1 [22] = assay: Antitumor activity against human IGROV1 cells xenografted in folate-deficient diet fed ICR SCID mouse assessed as tumor growth inhibition at 150 mg/kg, iv administered every 2 days for 8 times starting on day 3 measured twice per week up to 49 days; assay type: functional, organism-based; method in brief: as §3
IGROV-1 [23] = assay: Antitumor activity against human IGROV1 cells xenografted in high folate diet fed ICR SCID mouse assessed as tumor growth inhibition at 150 mg/kg, iv administered every 2 days for 8 times starting on day 3 measured twice per week; assay type: functional, organism-based; method in brief: as §3
IGROV-1 [24] = assay: Antitumor activity against human IGROV1 cells xenografted in folate-deficient diet fed ICR SCID mouse assessed as tumor growth delay time at 150 mg/kg, iv administered every 2 days for 8 times starting on day 3 measured twice per week; assay type: functional; method in brief: as §3

Folate receptor alpha (Homo sapiens), sequence (P15328 25-234 limits assumed): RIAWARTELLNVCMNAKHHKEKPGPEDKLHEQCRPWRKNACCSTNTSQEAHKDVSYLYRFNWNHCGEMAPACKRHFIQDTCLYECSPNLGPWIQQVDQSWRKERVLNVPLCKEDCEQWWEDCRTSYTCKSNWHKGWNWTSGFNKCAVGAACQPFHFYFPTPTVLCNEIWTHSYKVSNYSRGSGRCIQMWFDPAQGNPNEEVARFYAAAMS
Folate receptor beta (Homo sapiens), sequence (P14207 17-230 limits assumed): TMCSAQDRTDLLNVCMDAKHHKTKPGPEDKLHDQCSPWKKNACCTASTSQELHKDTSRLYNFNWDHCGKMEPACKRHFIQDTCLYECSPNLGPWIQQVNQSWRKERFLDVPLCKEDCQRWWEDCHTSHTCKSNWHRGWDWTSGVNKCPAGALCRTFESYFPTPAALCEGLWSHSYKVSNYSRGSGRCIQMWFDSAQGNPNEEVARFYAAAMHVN

## Nc1nc2[nH]cc(CCc3ccc(C(=O)N[C@@H](CCC(=O)O)C(=O)O)cc3)c2c(=O)[nH]1 [PEMETREXED]
[1]
  inhibition: 85%
[2]
  inhibition: 75%
Mus musculus [3]
  Activity: 14%
IGROV-1 [4]
  Time: 0 days
[5]
  IC50: 849 nM
[6]
  inhibition: 40%

## Nc1nc2[nH]c(CCCCc3ccc(C(=O)N[C@@H](CCC(=O)O)C(=O)O)cc3)cc2c(=O)[nH]1
[1]
  inhibition: 50%
KB [7]
  IC50: > 1000 nM
[8]
  inhibition: > 90%
[9]
  IC50: > 1000 nM
[2]
  inhibition: 35%
[10]
  inhibition: Active
[5]
  IC50: > 1000 nM
[6]
  inhibition: 0%
IGROV-1 [11]
  IC50: > 1000 nM

## Nc1nc2[nH]c(CCCCc3ccc(C(=O)N[C@@H](CCC(=O)O)C(=O)O)cn3)cc2c(=O)[nH]1
KB [12]
  Activity: inactive
KB [7]
  IC50: > 1000 nM
KB [13]
  Activity: inactive
KB [14]
  IC50: 17.4 nM
[15]
  IC50: 4.8 nM
[9]
  IC50: > 1000 nM
[10]
  inhibition: Active
[5]
  IC50: > 1000 nM
[16]
  inhibition: Active
KB [17]
  Activity: Active

## CN(Cc1cnc2nc(N)nc(N)c2n1)c1ccc(C(=O)N[C@@H](CCCNC(=O)c2ccccc2C(=O)O)C(=O)O)cc1
[18]
  inhibition: inactive

## C#CCC(Cc1cnc2nc(N)nc(N)c2n1)c1ccc(C(=O)N[C@@H](CCC(=O)O)C(=O)O)cc1 (mixture of isomers) [PRALATREXATE]
[9]
  IC50: > 1000 nM
[5]
  IC50: 819 nM

## Nc1nc2[nH]c(CCC#Cc3cccc(C(=O)N[C@@H](CCC(=O)O)C(=O)O)n3)cc2c(=O)[nH]1
KB [7]
  IC50: > 1000 nM
KB [14]
  IC50: > 1000 nM
[9]
  IC50: > 1000 nM
[5]
  IC50: > 1000 nM

## CN(Cc1cnc2nc(N)nc(N)c2n1)c1ccc(C(=O)N[C@@H](CCC(=O)O)C(=O)O)cc1 [METHOTREXATE]
[9]
  IC50: > 1000 nM

## Nc1nc2[nH]c(CCCCc3ccc(C(=O)N[C@@H](CCC(=O)O)C(=O)O)nc3)cc2c(=O)[nH]1
[1]
  inhibition: 70%
KB [12]
  Activity: inactive
KB [7]
  IC50: 368 nM
KB [13]
  Activity: inactive
KB [14]
  IC50: 0.37 nM
IGROV-1 [19]
  IC50: 0.68 nM
[8]
  inhibition: > 90%
[9]
  IC50: > 1000 nM
[2]
  inhibition: 40%
Mus musculus [20]
  Activity: 5%
[5]
  IC50: > 1000 nM
[21]
  Ki: 332 nM
KB [17]
  Activity: Active
IGROV-1 [22]
  TGI: Active
[6]
  inhibition: 10%
IGROV-1 [23]
  TGI: inactive
IGROV-1 [11]
  IC50: 846 nM
IGROV-1 [24]
  Time: 45 days

## Nc1nc2[nH]c(CCC#Cc3ccc(C(=O)N[C@@H](CCC(=O)O)C(=O)O)nc3)cc2c(=O)[nH]1
KB [7]
  IC50: > 1000 nM
KB [14]
  IC50: > 1000 nM
[9]
  IC50: > 1000 nM
[5]
  IC50: > 1000 nM

## Nc1nc2[nH]c(CCC#Cc3ccc(C(=O)N[C@@H](CCC(=O)O)C(=O)O)cn3)cc2c(=O)[nH]1
KB [7]
  IC50: > 1000 nM
KB [14]
  IC50: > 1000 nM
[9]
  IC50: > 1000 nM
[5]
  IC50: > 1000 nM

## Nc1nc2[nH]c(CCCCc3cccc(C(=O)N[C@@H](CCC(=O)O)C(=O)O)n3)cc2c(=O)[nH]1
KB [12]
  Activity: inactive
KB [7]
  IC50: > 1000 nM
KB [13]
  Activity: inactive
KB [14]
  IC50: 667 nM
[9]
  IC50: > 1000 nM
[10]
  inhibition: inactive
[5]
  IC50: > 1000 nM
[16]
  inhibition: inactive
KB [17]
  Activity: Active
